As a reminder, the AUC(0-t) is exposure summed from dosing to a finite time, without extrapolation to infinity. Read a high AUC(0-t) as high exposure. One may read the AUC as concentration integrated over time.

Data set [1] is described as follows: AUC (0 to 24 hrs) in patient (6 patients) with renal insufficiency at 250 mg, po administered as single dose by gas chromatography. As to conditions: human, in vivo. Also noted: dose 250 mg, time < 24 hr, route oral. Format: ADME, organism-based.
The subject of data set [2] is Homo sapiens. As to the kind of experiment: AUC (0 to infinity) in patient (6 patients) with renal insufficiency at 250 mg, po assessed as hydroxy flutamide administered as single dose by gas chromatography. Type of data set: ADME, organism-based. As to conditions: in vivo. Also noted: dose 250 mg, route oral, time infinity.
Data set [3] in a line: Renal clearance in patient (4 patients) with renal insufficiency at 250 mg, po administered as single dose by gas chromatography. Type of data set: ADME, organism-based, Kidney. As to conditions: human, in vivo. The procedure, abridged:
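Males grouped by 24 h CLcr normalised to body surface area (>80, 50–80, 30–49, 5–29 ml min−1 1.73 m−2), fasted 10 h pre-dose and 4 h post-dose, given a single oral 250 mg flutamide dose. Plasma sampled 0–96 h; urine collected in blocks to 96 h. Flutamide and hydroxyflutamide measured by GC with electron-capture detection. Renal CL = Ae(0,96 h)/AUC(0,96 h); t1/2 = 0.693/λz.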

The test system of data set [4] is Homo sapiens. As to the kind of experiment: AUClast in patient (6 patients) with renal insufficiency assessed as hydroxy flutamide at 250 mg, po administered as single dose 4 hrs prior to hemodialysis treatment measured at starting time of dialysis and post dialysis treatment by gas chromatography. Also noted: dose 250 mg, time 0 - last, route oral. As to conditions: in vivo. Type of data set: ADME, organism-based.

Data set [5] in a line: AUC (0 to 96 hrs) in patient (7 patients) with renal insufficiency at 250 mg, po administered as single dose by gas chromatography. Type of data set: ADME, organism-based. Also noted: dose 250 mg, time < 96 hr, route oral. As to conditions: human, in vivo.

The compound `CC(C)C(=O)Nc1ccc([N+](=O)[O-])c(C(F)(F)F)c1` [FLUTAMIDE] gave an AUC(0-t) at 24 h in data set [1] of 96.4 ng·h/mL. Besides, the AUC in the data set with Homo sapiens [2] is 5527 ng·h/mL. Further, the CL renal in data set [3] is 4 mL/min. Further, the AUClast in the data set on Homo sapiens [4] turned out to be 5862 ng·h/mL. Besides, the AUC(0-t) at 96 h in data set [5] was determined as 59.8 ng·h/mL.

Source of the values: ChEMBL document CHEMBL3784969, “Pharmacokinetics of flutamide in patients with renal insufficiency” (Br J Clin Pharmacol, 1999).
